Consider four compounds from ChEMBL document CHEMBL1799922, “Synthesis and antimycobacterial activity of prodrugs of indeno[2,1-c]quinoline derivatives” (Eur J Med Chem, 2011).

≈ marks a conversion by molar mass, not a printed value. A value given as a limit tells only on which side of the number the result lay.

Data set [1] in a line: Stability of the compound in 10% aqueous ammonia buffer at pH 8 assessed as hydrolysis to 2-bromo-6-(1H-imidazol-1-yl)-7H-indeno[2,1-c]quinolin-7-one oxime at 1 mg at 37 degC by LC-MS analysis. It is filed as physicochemical. Details: scale not given: the % may be the effect or the level left. The essentials:
(§1)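 Chemical hydrolysis: 1 mg prodrug dissolved in 1 mL of 10% aqueous ammonia in methanol (pH 8) and held in a thermostatted water bath at 37 °C, up to 24 h. Conversion to the parent oxime was followed by TLC and LC-MS. t1/2 is the time to 50% hydrolysis.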

A short description of data set [2]: Cytotoxicity against human U937 cells assessed as cell viability at 1.25 ug/ml after 72 hrs by MTT assay. In kind it is cell-based, U-937. As to conditions: read-out: Activity. A digest of the protocol:
(§2)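 U937 human monocytic cells plated at 1 × 10^5 cells/mL and allowed to adhere for 1 h at 37 °C in 5% CO2. Non-adherent cells were washed off with RPMI 1640. Adherent cells were exposed to compound in triplicate, with medium alone as the live control and 3% Tween 20 as the dead control. MTT (5 mg/mL in PBS) was then added for 3 h at 37 °C. Formazan was dissolved in 0.4 M HCl/isopropanol and absorbance read at 600 nm. Results are expressed as % cell viability.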

The test system of data set [3] is Serum. The data set can be described thus: Stability of the compound in 80% human blood serum assessed as hydrolysis to 2-bromo-6-(1H-imidazol-1-yl)-7H-indeno[2,1-c]quinolin-7-one oxime at 1 mg after 24 hrs at 37 degC by LC-MS analysis. In kind it is ADME, cell-free. Also on record: scale not given: the % may be the effect or the level left. The essentials:
(§3)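 Enzymatic hydrolysis: 1 mg prodrug dissolved in 1 mL ethanol, then 200 µL preheated human blood serum diluted to 80% with 0.16 M phosphate buffer (pH 7.4) was added. Samples were kept at 37 °C (24 h) and centrifuged 10 min at 10,000 rpm. Remaining prodrug in the supernatant was monitored by TLC and LC-MS. t1/2 is the time to 50% hydrolysis.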

Data set [4] is described as follows: Cytotoxicity against human U937 cells assessed as cell viability at 20 ug/ml after 72 hrs by MTT assay. It is filed as cell-based, U-937. As to conditions: read-out: Activity. The essentials: as §2
A short description of data set [5]: Cytotoxicity against human U937 cells assessed as cell viability at 5 ug/ml after 72 hrs by MTT assay. It is filed as cell-based, U-937. As to conditions: read-out: Activity. The essentials: as §2
On the technique in general: Tetrazolium dyes change colour on reduction, which living cells bring about.

The nature of data set [6]: Half life in human blood serum by LC-MS analysis. In kind it is ADME, cell-free, Plasma. The essentials: as §3
Data set [7] in a line: Octanol-water partition coefficient, log P of the compound at pH 7.4 at room temperature by UV spectrophotometric analysis. It is filed as physicochemical. The essentials: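 Shake-flask method at room temperature: 1-octanol and phosphate buffer (pH 7.4) were pre-saturated by shaking for 24 h. Compound at 10^-4 M in equal volumes of both phases was shaken vigorously for 1 h, left to stand 15 min, then centrifuged 10 min at 10,000 rpm. UV absorbance of each phase was read at 280 nm against blanks, and P was taken as the octanol/water absorbance ratio.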

The nature of data set [8]: Half life in 10% aqueous ammonia buffer at pH 8 assessed as hydrolysis to 2-bromo-6-(1H-imidazol-1-yl)-7H-indeno[2,1-c]quinolin-7-one oxime at 37 degC by LC-MS analysis. In kind it is physicochemical. A digest of the protocol:
as §1

Data set [9] is described as follows: Cytotoxicity against human U937 cells assessed as cell viability at 10 ug/ml after 72 hrs by MTT assay. It is filed as cell-based, U-937. Particulars: read-out: Activity. The essentials:
as §2

Data set [10] concerns Mycobacterium tuberculosis. The experiment in a line: Antimicrobial activity against Mycobacterium tuberculosis H37Rv ATCC 27294 after 16 to 24 hrs by microplate alamar blue assay. It is filed as functional. The essentials: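 M. tuberculosis H37Rv inoculum 2×10^5 cfu/mL (100 µL) added to twofold dilutions in Middlebrook 7H12 medium; final test range 128 µM to 0.5 µM from 12.8 mM DMSO stocks. Incubated 37 °C; day 7 Tween 80 plus Alamar Blue added, further 16-24 h at 37 °C. Fluorescence ex 530/em 590 nm; MIC = lowest concentration giving >90% fluorescence reduction versus replicate bacteria-only controls. Rifampin, isoniazid controls.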

Data set [11] can be described thus: Selectivity index, ratio CC50 for human U937 cells to MIC for Mycobacterium tuberculosis H37Rv ATCC 27294. It is filed as functional, U-937.

Broadly, the half-life is the time in which the quantity being followed falls by half. Broadly, the logD is the decadic logarithm of the distribution of all forms, ionised or not, between an organic phase and buffer at a given pH. By MIC is commonly meant the lowest concentration that inhibits growth of the organism. `CCC(=O)O/N=C1\c2ccccc2-c2c1c(-n1ccnc1)nc1ccc(Br)cc21`: the Activity is 95% in data set [1] and 90% in data set [3]. Further, in data set [2], the viability at 72 h, 1.25 ug/ml turned out to be 84%. Further, in data set [4], the viability at 72 h, 20 ug/ml amounted to 67%. The viability at 72 h, 5 ug/ml in data set [5] was 86%. The figures for the half-life in data set [6] and in [8] were 84 h and 48 h, respectively. In data set [7], this compound gave a logD of 1.2. In addition, in [9], the viability at 72 h, 10 ug/ml was found to be 75%. The same compound had an MIC in data set [10] of 0.29 mg/L (≈ 0.648 µM). Also, the “Selectivity Index” value in [11] is listed as above 137.

For `CCCC(=O)O/N=C1\c2ccccc2-c2c1c(-n1ccnc1)nc1ccc(Br)cc21`, the Activity in data set [1] was 95%; in [3] it was 90%. In addition, the viability at 72 h, 1.25 ug/ml in data set [2] amounted to 85%. Besides, in data set [4], the viability at 72 h, 20 ug/ml was determined as 70%. Moreover, the viability at 72 h, 5 ug/ml in [5] was determined as 88%. Moreover, the half-life is 96 h in [6] and 36 h in data set [8]. The compound also had a logD in data set [7] of 1.5. The viability at 72 h, 10 ug/ml in [9] amounted to 69%. The compound also yielded an MIC in data set [10] below 0.2 mg/L. For the same compound, the “Selectivity Index” value in data set [11] is given as above 200.

For `CC(C)(C)OC(=O)NCC(=O)O/N=C1\c2ccccc2-c2c1c(N1CCN(c3ccccn3)CC1)nc1ccc(Br)cc21`, the Activity in data set [1] and in data set [3] was 95% in each case. Further, the viability at 72 h, 1.25 ug/ml in data set [2] is 87%. For the same compound, the viability at 72 h, 20 ug/ml in data set [4] stood at 49%. In addition, the viability at 72 h, 5 ug/ml in data set [5] was 82%. Further, the half-life in data set [6] is 24 h; in [8], 3.6 h. Moreover, in data set [7], the logD is 0.7. In addition, in data set [9], the viability at 72 h, 10 ug/ml worked out at 63%. The MIC in data set [10] turned out to be 1.55 mg/L (≈ 2.41 µM). The “Selectivity Index” value in [11] is reported as 22.

On to `CC(C)(C)OC(=O)NC(Cc1cccc(F)c1)C(=O)O/N=C1\c2ccccc2-c2c1c(N1CCN(c3ccccn3)CC1)nc1ccc(Br)cc21` (centres undefined), for which the Activity in data set [1] and in [3] was 95% in each case. Besides, in data set [2], the viability at 72 h, 1.25 ug/ml is 92%. The viability at 72 h, 20 ug/ml in data set [4] stood at 84%. Besides, the viability at 72 h, 5 ug/ml in [5] was determined as 90%. The half-life is 144 h in data set [6] and 72 h in [8]. The same compound displayed a logD in data set [7] of 1.1. Further, the viability at 72 h, 10 ug/ml in data set [9] was 79%. The same compound returned an MIC in [10] of 2.98 mg/L (≈ 3.96 µM). In addition, in data set [11], the “Selectivity Index” value is on record as above 13.
